Measurements reported in ChEMBL document CHEMBL1153631, “On the role of topoisomerase I in mediating the cytotoxicity of 9-aminoacridine-based anticancer agents” (Bioorg Med Chem Lett, 2009).
Calls of active or inactive are those of the source. The rule behind the calls is not given here.

Key:
HeLa = test: Cytotoxicity against human HeLa cells at 10 to 40 uM by coomassie blue assay in presence of topoisomerase 1-directed siRNA
[1] = target: T1, DNA topoisomerase 1 (Homo sapiens) (UniProt P11387); test: Inhibition of human topoisomerase 1-mediated relaxation of supercoiled plasmid O6#7 DNA at 8 uM after 30 mins by gel electrophoresis
T1 sequence (whole entry): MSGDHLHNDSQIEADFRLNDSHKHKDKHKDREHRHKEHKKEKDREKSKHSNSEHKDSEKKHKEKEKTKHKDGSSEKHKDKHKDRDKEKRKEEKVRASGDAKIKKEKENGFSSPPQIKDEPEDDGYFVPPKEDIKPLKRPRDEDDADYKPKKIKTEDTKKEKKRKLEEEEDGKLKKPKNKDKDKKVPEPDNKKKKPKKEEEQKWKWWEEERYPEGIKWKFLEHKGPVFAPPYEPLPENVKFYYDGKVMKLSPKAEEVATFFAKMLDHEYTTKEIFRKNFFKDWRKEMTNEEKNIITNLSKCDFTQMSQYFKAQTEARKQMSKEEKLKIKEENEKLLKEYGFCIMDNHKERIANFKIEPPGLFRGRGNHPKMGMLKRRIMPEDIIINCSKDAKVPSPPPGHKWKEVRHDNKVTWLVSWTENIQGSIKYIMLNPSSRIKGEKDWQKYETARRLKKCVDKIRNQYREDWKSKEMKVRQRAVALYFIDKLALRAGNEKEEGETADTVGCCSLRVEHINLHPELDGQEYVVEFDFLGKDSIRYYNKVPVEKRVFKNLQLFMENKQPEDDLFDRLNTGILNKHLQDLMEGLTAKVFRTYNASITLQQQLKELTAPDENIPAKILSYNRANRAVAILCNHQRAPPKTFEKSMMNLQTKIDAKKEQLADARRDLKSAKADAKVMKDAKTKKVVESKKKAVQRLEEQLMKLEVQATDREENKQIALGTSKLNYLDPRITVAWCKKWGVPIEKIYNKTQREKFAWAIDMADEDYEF
Outline: (§1)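 Supercoiled plasmid incubated with 2 units topoisomerase I and test agent at 8 μM or at a final 50 or 100 μM. A no-enzyme lane was included. Supercoiled and relaxed DNA bands were resolved on a gel. Four experiments.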

DU-145 = test: Cytotoxic activity against human DU145 cells after 48 hrs by fluorescent resazurin dye assay; assay type: functional, cell-based; conditions: DU-145, 48 h
[2] = target: T1, DNA topoisomerase 1 (Homo sapiens); test: Inhibition of human topoisomerase 1-mediated relaxation of supercoiled plasmid O6#7 DNA at 100 uM after 30 mins by gel electrophoresis
Outline: as §1

[3] = Cytotoxic activity against human OCL3 cells after 48 hrs by fluorescent resazurin dye assay; assay type: functional, cell-based; conditions: OCL3, 48 h
[4] = Cytotoxic activity against mouse Hepa-1c1c7 cells after 48 hrs by fluorescent resazurin dye assay; assay type: functional, cell-based; conditions: Hepa-1c1c7, 48 h
REH = test: Cytotoxic activity against human REH cells after 48 hrs by fluorescent resazurin dye assay; assay type: functional, cell-based
MCF7 = test: Cytotoxic activity against human MCF7 cells after 48 hrs by fluorescent resazurin dye assay; assay type: functional, cell-based; conditions: MCF7, 48 h
NCI-H460 = test: Cytotoxic activity against human H460 cells after 48 hrs by fluorescent resazurin dye assay; assay type: functional, cell-based; conditions: NCI-H460, 48 h
HCT-116 = test: Cytotoxic activity against human HCT116 cells after 48 hrs by fluorescent resazurin dye assay; assay type: functional, cell-based; conditions: HCT-116, 48 h
[5] = Cytotoxic activity against human SU-8686 cells after 48 hrs by fluorescent resazurin dye assay; assay type: functional, cell-based; conditions: SU.86.86, 48 h
SK-MEL = test: Cytotoxic activity against human SK-MEL cells after 48 hrs by fluorescent resazurin dye assay; assay type: functional, cell-based
[6] = target: T1, DNA topoisomerase 1 (Homo sapiens); test: Induction of covalent topoisomerase 1-DNA adduct stabilization in human MIA PaCa cells at 20 uM after 1 hr by ICE assay; assay type: cell-based; conditions: 100 uM, in the assay text read “100 uM” for “20 uM”
Outline: (§2)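 MiaPACA cells exposed to 20 or 100 μM agent for 1 h at 37 °C (vehicle 0.1% DMSO), then lysed with sarkosyl for the ICE bioassay. CsCl-purified DNA-positive gradient fractions were immunoblotted for topoisomerase I. Four independent experiments.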

[7] = target: T1, DNA topoisomerase 1 (Homo sapiens); test: Induction of covalent topoisomerase 1-DNA adduct stabilization in human MIA PaCa cells at 100 uM after 1 hr by ICE assay; assay type: cell-based
Outline: as §2

[8] = target: T1, DNA topoisomerase 1 (Homo sapiens); test: Induction of covalent human topoisomerase 1-plasmid O6#7 DNA adduct stabilization assessed as appearance of nicked plasmid at 100 uM by agarose gel electrophoresis
Outline: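 Supercoiled plasmid aliquots incubated 30 min at 37 °C with nuclear extract containing 50 units topoisomerase I and test agent at 1.6 μM or 100 μM; the DNA products were then examined.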

Row | SMILES | Activity (HeLa) | Activity [1] | EC50 (DU-145) [µM] | Activity [2] | EC50 [3] [µM] | EC50 [4] [µM] | EC50 (REH) [µM] | EC50 (MCF7) [µM] | EC50 (NCI-H460) [µM] | EC50 (HCT-116) [µM] | EC50 [5] [µM] | EC50 (SK-MEL) [µM] | Activity [6] | Activity [7] | Activity [8]
1 | CC[C@@]1(O)C(=O)OCc2c1cc1n(c2=O)Cc2cc3ccccc3nc2-1 | inactive | – | – | – | – | – | – | – | – | – | – | – | – | – | –
2 | COc1ccc2c(c1)-c1nn(CCCN(C)C)c3ccc([N+](=O)[O-])c(c13)N2 | – | Active | – | – | – | – | – | – | – | – | – | – | – | – | –
3 | CN1CCN(C(=O)c2ccc3c(NCCc4c[nH]c5ccccc45)c4ccccc4nc3c2)CC1 | – | – | 16.6 | inactive | 15.3 | 24.8 | 4.1 | 19.2 | 31.8 | 27.6 | 16.3 | 5.3 | – | – | –
4 | CCN(CC)C(=O)c1ccc2c(NCCc3c[nH]c4ccccc34)c3ccccc3nc2c1 | – | – | 11.9 | inactive | 18.3 | 11.2 | 15.5 | 13.5 | 18.8 | 11.2 | 16.2 | 16 | Active | – | –
5 | CN1CCN(C(=O)c2cccc3c(NCCc4c[nH]c5ccccc45)c4ccccc4nc23)CC1 | – | – | 37.2 | inactive | 39.8 | 55.9 | 19.7 | 37.2 | 16 | 29 | 6.8 | 16.7 | Active | – | –
6 | CN1CCN(C(=O)c2ccc3c(NC4CCN(Cc5ccccc5)CC4)c4ccccc4nc3c2)CC1 | Active | – | 32.4 | inactive | 20.3 | 26.9 | 21 | 25.7 | 38.5 | 29.2 | 21.2 | 14.6 | – | Active | Active
